Source: ChEMBL document CHEMBL1157562, “Piperazinyl glutamate pyridines as potent orally bioavailable P2Y12 antagonists for inhibition of platelet aggregation” (J Med Chem, 2010)

Experiments:
P2Y purinoceptor 12 = P2Y purinoceptor 12 (Homo sapiens, UniProt Q9H244); experiment: Displacement of [33P]ADP from human recombinant P2Y12 receptor expressed in CHO cells; assay type: cell-based
In short: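 Washed membranes from CHO cells expressing synthetic human P2Y12, incubated 1 h at room temperature with 0.2 nM 33P-MeSADP in 50 mM Tris/100 mM NaCl/1 mM EDTA. Compound was tested as a 7-point 3-fold series in triplicate. Nonspecific binding was defined with 300 nM 2-MeSADP, followed by filtration.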

[1] = Antiplatelet aggregation activity against adenosine diphosphate-induced human platelet rich plasma assessed as inhibition of platelet aggregation by turbidimetric method; assay type: functional; conditions: Homo sapiens, Platelet, Plasma
In short: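 Human PRP, prepared by two-step centrifugation and adjusted to 330 000 platelets/μL with PPP. Compound was preincubated 5 min at 37 °C in 0.5% DMSO, then 20 μM ADP was added. OD626 was read kinetically for 15 min at 37 °C with mixing between reads.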

Platelet = experiment: Relative potency, ratio of IC50 for drug to IC50 for AZD-6140 for platelet aggregation in human platelet rich plasma; assay type: functional

Sequence of P2Y purinoceptor 12 (Q9H244 whole entry): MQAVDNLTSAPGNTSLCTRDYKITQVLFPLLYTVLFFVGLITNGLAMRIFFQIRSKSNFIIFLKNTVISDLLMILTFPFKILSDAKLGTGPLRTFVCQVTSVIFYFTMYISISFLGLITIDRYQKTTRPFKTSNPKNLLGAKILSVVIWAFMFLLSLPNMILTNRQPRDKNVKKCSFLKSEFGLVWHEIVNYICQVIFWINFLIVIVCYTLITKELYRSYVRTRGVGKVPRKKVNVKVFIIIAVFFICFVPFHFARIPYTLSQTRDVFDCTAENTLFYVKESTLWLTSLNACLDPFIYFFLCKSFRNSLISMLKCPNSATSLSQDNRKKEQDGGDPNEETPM

| Ki (P2Y purinoceptor 12) [µM] | IC50 [1] [µM] | SMILES | Ratio IC50 (Platelet) |
| --- | --- | --- | --- |
| 0.0024 | 3.2 | CCCCOC(=O)N1CCN(C(=O)[C@H](CCC(=O)O)NC(=O)c2cc(NCCOC)cc(-c3ccccc3)n2)CC1 | 2.4 |
| 0.0053 | 0.62 | CCCCOC(=O)N1CCN(C(=O)[C@H](CCC(=O)O)NC(=O)c2cc(OCC3CCN(CCOC)CC3)cc(-c3ccccc3)n2)CC1 | 0.53 |
| 0.089 | 97 | CCCCCCOC(=O)N1CCN(C(=O)[C@H](CCC(=O)O)NC(=O)c2cc(OCCCC)cc(-c3ccccc3)n2)CC1 | 65 |
| 0.0086 | 0.42 | CCCCCOC(=O)N1CCN(C(=O)[C@H](CCC(=O)O)NC(=O)c2cc(C(=O)N(C)CCCN(C)C)cc(-c3ccccc3)n2)CC1 | 0.96 |
| 0.01 | 6.8 | CCCCCOC(=O)N1CCN(C(=O)[C@H](CCC(=O)O)NC(=O)c2cc(C(=O)NC)cc(-c3ccccc3)n2)CC1 | 9.7 |
| 0.018 | 22 | CCCCCOC(=O)N1CCN(C(=O)[C@H](CCC(=O)O)NC(=O)c2cc(OCCC)cc(-c3ccccc3)n2)CC1 | 28 |
| 0.0098 | 3.2 | CCCCCOC(=O)N1CCN(C(=O)[C@H](CCC(=O)O)NC(=O)c2cc(NCCOC)cc(-c3ccccc3)n2)CC1 | 4.9 |
| 0.011 | 2.3 | CCCCOC(=O)N1CCN(C(=O)[C@H](CCC(=O)O)NC(=O)c2cc(OCC3CCOCC3)cc(-c3ccccc3)n2)CC1 | 3.6 |
| 0.0037 | 0.81 | CCCCOC(=O)N1CCN(C(=O)[C@H](CCC(=O)O)NC(=O)c2cc(OCCC3CCCCN3)cc(-c3ccccc3)n2)CC1 (stereo not given in full) | 0.88 |

The next lines start with the compound.

| SMILES | Ki (P2Y purinoceptor 12) [µM] | IC50 [1] [µM] | Ratio IC50 (Platelet) |
| --- | --- | --- | --- |
| CCCCCOC(=O)N1CCN(C(=O)[C@H](CCC(=O)O)NC(=O)c2cc(OCC3CCN(C(=O)C(F)(F)F)CC3)cc(-c3ccccc3)n2)CC1 | 0.0045 | 3.5 | 4.8 |
| CCCCCOC(=O)N1CCN(C(=O)[C@H](CCC(=O)O)NC(=O)c2cc(OC(=O)N(C)C3CCOC3)cc(-c3ccccc3)n2)CC1 (stereo not given in full) | 0.0023 | 0.47 | 0.59 |
| CCCCCOC(=O)N1CCN(C(=O)[C@H](CCC(=O)O)NC(=O)c2cc(C(=O)N3CCCCC3)cc(-c3ccccc3)n2)CC1 | 0.0028 | 0.91 | 2.2 |
| CCCCOC(=O)N1CCN(C(=O)[C@H](CCC(=O)O)NC(=O)c2cc(OCC3CCN(C(C)=O)CC3)cc(-c3ccccc3)n2)CC1 | 0.0039 | 2.1 | 1.4 |
| CCCCCOC(=O)N1CCN(C(=O)[C@H](CCC(=O)O)NC(=O)c2cc(N3CCC(OC)CC3)cc(-c3ccccc3)n2)CC1 | 0.015 | 3.9 | 3 |
| CCCCCCOC(=O)N1CCN(C(=O)[C@H](CCC(=O)O)NC(=O)c2cc(N3CCC(N)CC3)cc(-c3ccccc3)n2)CC1 | 0.0033 | 2.4 | 3.4 |
| CCCCCOC(=O)N1CCN(C(=O)[C@H](CCC(=O)O)NC(=O)c2cc(NC(=O)NCC3CCNCC3)cc(-c3ccccc3)n2)CC1 | 0.0014 | 5.6 | 3.8 |
| CCCCCOC(=O)N1CCN(C(=O)[C@H](CCC(=O)O)NC(=O)c2cc(NC(=O)CN(C)C)cc(-c3ccccc3)n2)CC1 | 0.0041 | 5.6 | 6.4 |
| CCCCOC(=O)N1CCN(C(=O)[C@H](CCC(=O)O)NC(=O)c2cc(OC3CCN(CCOC)CC3)cc(-c3ccccc3)n2)CC1 | 0.0094 | 1.2 | 1.1 |
| CCCCCOC(=O)N1CCN(C(=O)[C@H](CCC(=O)O)NC(=O)c2cc(OCC3CCN(C(=O)COC)CC3)cc(-c3ccccc3)n2)CC1 | 0.012 | 1.3 | 1.3 |
| CCCCCOC(=O)N1CCN(C(=O)[C@H](CCC(=O)O)NC(=O)c2cc(N3CCCCC3)cc(-c3ccccc3)n2)CC1 | 0.0055 | 16 | 18 |
